Measurements taken from ChEMBL document CHEMBL3751733, “Synergistic Antifungal Meroterpenes and Dioxolanone Derivatives from the Endophytic Fungus Guignardia sp” (J Nat Prod, 2015).
≈ marks a conversion by molar mass, not a printed value. Calls of active or inactive are those of the source. No cut-off for these calls is given here.

Assays:
[1] = tested on: MCF7; experiment: Cytotoxicity against human MCF7 cells by MTT assay; type: cell-based
Outline: (§1)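 MTT assay with cisplatin as positive control.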

[2] = tested on: HepG2; experiment: Cytotoxicity against human HepG2 cells by MTT assay; type: cell-based; outline: as §1
[3] = tested on: Candida albicans; experiment: Antibiofilm activity against Candida albicans ATCC 24433 after 24 hrs by XTT-based colorimetric assay; type: functional; conditions: ATCC 24433, 24 h
Outline: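 XTT assay: YPD overnight culture, PBS-washed, 1.0 × 10^6 cfu/mL in RPMI-1640/MOPS; biofilms formed at 37 °C for 24 h, washed, then treated 24 h at 37 °C; 0.5 mg/mL XTT for 2 h, read at 490 nm. MIC = lowest concentration giving ≥80% reduction in XTT signal.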

[4] = tested on: U2OS; experiment: Cytotoxicity against human U2OS cells by MTT assay; type: cell-based; outline: as §1
[5] = tested on: Candida albicans; experiment: Antifungal activity against Candida albicans ATCC 24433 assessed as fractional inhibition concentration index in presence of fluconazole by checkerboard assay; type: functional
Outline: (§2)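 Checkerboard in RPMI-1640/MOPS, inoculum 1.0 × 10^4 cfu/mL, 35 °C, 24 h, OD 595 nm. Compound 25 to 0.8 μg/mL against fluconazole 4.0 to 0.0078 μg/mL. MIC = concentrations giving ≥80% growth reduction. FICI ≤ 0.5 counts as synergy; values compared at fluconazole 0.031 μg/mL.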

[6] = tested on: Candida albicans; experiment: Antifungal activity against Candida albicans ATCC 24433 assessed as fractional inhibition concentration ratio in presence of fluconazole by checkerboard assay; type: functional; outline: as §2
[7] = tested on: Candida albicans; experiment: Potentiation of antifungal activity of fluconazole against Candida albicans ATCC 24433 by checkerboard assay; type: functional; outline: as §2
[8] = tested on: Candida albicans; experiment: Antifungal activity against Candida albicans ATCC 24433 assessed as growth inhibition after 24 hrs by broth microdilution assay; type: functional; conditions: ATCC 24433, 24 h
Outline: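 Broth microdilution: 24-h colonies suspended in 0.85% saline, diluted in RPMI-1640 with MOPS to 1.0 × 10^4 cfu/mL final, mixed 1:1 with sample; 35 °C, 24 h; OD 595 nm. MIC = lowest concentration giving 80% growth reduction. Fluconazole positive control; SD from three independent experiments.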

[9] = tested on: Candida albicans; experiment: Synergistic antibiofilm activity against Candida albicans ATCC 24433 assessed as fractional inhibition concentration index after 24 hrs in presence of fluconazole checkerboard assay; type: functional
Outline: (§3)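 Preformed biofilms (1.0 × 10^6 cfu/mL in RPMI-1640/MOPS, 37 °C, 24 h) treated 24 h at 37 °C in a checkerboard: compounds 160 to 5 μg/mL, fluconazole 500 to 8 μg/mL. Read by 0.5 mg/mL XTT for 2 h at 490 nm, ≥80% reduction as endpoint; FICI calculated.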

[10] = tested on: Candida albicans; experiment: Synergistic antibiofilm activity against Candida albicans ATCC 24433 assessed as fractional inhibition concentration ratio after 24 hrs in presence of fluconazole by checkerboard assay; type: functional; outline: as §3
[11] = tested on: Candida albicans; experiment: Antibiofilm activity against Candida albicans ATCC 24433 after 24 hrs in presence of fluconazole by XTT-based colorimetric assay; type: functional; conditions: ATCC 24433, 24 h; outline: as §3
[12] = tested on: Candida albicans; experiment: Antifungal activity against Candida albicans ATCC 24433 assessed as synergistic growth inhibition after 24 hrs in presence of fluconazole by broth microdilution assay; type: functional; conditions: ATCC 24433, 24 h; outline: as §2
[13] = tested on: Staphylococcus aureus; experiment: Antibacterial activity against Staphylococcus aureus ATCC 25923 by broth microdilution method; type: functional
Outline: (§4)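 Broth microdilution in 96-well plates; MIC read by comparing OD with the growth control; amoxicillin and streptomycin as positive controls.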

[14] = tested on: Pseudomonas aeruginosa; experiment: Antibacterial activity against Pseudomonas aeruginosa ATCC 9027 by broth microdilution method; type: functional; outline: as §4
[15] = tested on: Bacillus subtilis; experiment: Antibacterial activity against Bacillus subtilis ATCC 6633 by broth microdilution method; type: functional; outline: as §4
[16] = tested on: Escherichia coli; experiment: Antibacterial activity against Escherichia coli ATCC 25922 by broth microdilution method; type: functional; outline: as §4
[17] = tested on: Candida albicans; experiment: Synergistic antibiofilm activity against Candida albicans ATCC 24433 assessed as reduction in biofilm formation at 40 to 80 ug/ml in presence of 63 ug/ml fluconazole by scanning electron microscopic analysis; type: functional, organism-based
Outline: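 Biofilms grown 24 h at 37 °C on poly-L-lysine-treated glass coverslips from 1.0 × 10^6 cfu/mL, washed, then exposed 24 h to compound plus fluconazole; fixed in 2.5% glutaraldehyde (0.2 M PBS, pH 7.2) and 1% osmium, ethanol-dehydrated, critical-point dried, gold-coated; SEM at 10 kV.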

| SMILES | Activity [1] | Activity [2] | MIC80 [3] | Activity [4] | fractional inhibitory concentration index (FICI) [5] | Ratio [6] | fold change (FC) [7] | MIC80 [8] | fractional inhibitory concentration index (FICI) [9] | Ratio [10] | MIC80 [11] | MIC [12] | MIC [13] | MIC [14] | MIC [15] | MIC [16] | MIC80 [12] | Activity [17] |
| --- | --- | --- | --- | --- | --- | --- | --- | --- | --- | --- | --- | --- | --- | --- | --- | --- | --- | --- |
| C=C(C)[C@@H]1CC[C@@]2(C)OC3=C(C[C@@H]12)C(=O)[C@H](O)C[C@@H]3O | Non-toxic | Non-toxic | > 200 µg/mL | Non-toxic | – | – | – | – | – | – | – | – | – | – | – | – | – | – |
| CC(C)[C@H]1OC(=O)[C@H](Cc2ccccc2)N(C)C(=O)[C@@H](C(C)C)OC(=O)[C@H](Cc2ccccc2)N(C)C(=O)[C@@H](C(C)C)OC(=O)[C@H](Cc2ccccc2)N(C)C1=O | – | – | > 200 µg/mL | – | <0.13 | <0.013 | >16 | > 100 µg/mL | <0.31 | <0.25 | 40 µg/mL | 1.3 µg/mL | – | – | – | – | – | – |
| C=C(C)[C@@H]1CC[C@@]2(C)OC3=C(C[C@@H]12)C(=O)[C@H](OC)C[C@@H]3O | Non-toxic | Non-toxic | > 200 µg/mL | Non-toxic | – | – | – | – | – | – | – | – | > 100 µg/mL | > 100 µg/mL | 37.3 µg/mL (≈ 128 µM) | > 100 µg/mL | – | – |
| C=C(C)[C@@H]1C[C@H](O)[C@@]2(C)OC3=C(C[C@@H]12)C(=O)[C@]1(O)CO[C@H]3C1 | Non-toxic | Non-toxic | > 200 µg/mL | Non-toxic | – | – | – | – | <0.46 | <0.4 | 80 µg/mL | – | – | – | – | – | – | – |
| CC(C)[C@@]1(C(=O)O)OC(=O)/C(=C/c2ccccc2)O1 | Non-toxic | Non-toxic | > 200 µg/mL | Non-toxic | 0.19 | 0.07 | – | 87.5 µg/mL (≈ 334 µM) | <0.16 | <0.1 | 20 µg/mL | – | – | – | – | – | 6.3 µg/mL | – |
| C=C(C)[C@@H]1[C@H](O)C[C@@]2(C)OC3=C(C[C@@H]12)C(=O)[C@]1(O)CO[C@H]3C1 | Non-toxic | Non-toxic | > 200 µg/mL | Non-toxic | <0.38 | <0.25 | >16 | > 100 µg/mL | <0.31 | <0.25 | 40 µg/mL | – | 73.6 µg/mL (≈ 240 µM) | 53.2 µg/mL (≈ 174 µM) | 73.5 µg/mL (≈ 240 µM) | 88.3 µg/mL (≈ 288 µM) | 25 µg/mL | – |
| CC1(C)S[C@@H]2[C@H](NC(=O)[C@H](N)c3ccc(O)cc3)C(=O)N2[C@H]1C(=O)O [AMOXICILLIN] | – | – | – | – | – | – | – | – | – | – | – | – | 0.8 µg/mL (≈ 2.19 µM) | – | 1 µg/mL (≈ 2.74 µM) | – | – | – |
| C=C(C)[C@@H]1CC[C@@]2(C)OC3=C(C[C@@H]12)C(=O)[C@@H](OC)C[C@@H]3O | Non-toxic | Non-toxic | > 200 µg/mL | Non-toxic | – | – | – | – | – | – | – | – | – | – | – | – | – | – |
| C=C(C)[C@@H]1CC[C@@]2(C)OC3=C(C[C@@H]12)C(=O)[C@]1(O)CO[C@H]3C1 | Non-toxic | Non-toxic | > 200 µg/mL | Non-toxic | – | – | – | – | – | – | – | – | > 100 µg/mL | 25.5 µg/mL (≈ 87.8 µM) | > 100 µg/mL | > 100 µg/mL | – | – |
| CC(C)(O)[C@@H]1CC[C@@]2(C)OC3=C(C[C@@H]12)C(=O)[C@]1(O)CO[C@H]3C1 | Non-toxic | Non-toxic | > 200 µg/mL | Non-toxic | 0.32 | – | – | 15.5 µg/mL (≈ 50.3 µM) | <0.46 | <0.4 | 80 µg/mL | – | > 100 µg/mL | 52.1 µg/mL (≈ 169 µM) | 67.7 µg/mL (≈ 220 µM) | 35.9 µg/mL (≈ 116 µM) | 6.3 µg/mL | – |
| COC(=O)[C@]1(C(C)C)OC(=O)/C(=C\c2ccc(O)cc2)O1 | Non-toxic | Non-toxic | > 200 µg/mL | Non-toxic | – | – | – | – | – | – | – | – | – | – | – | – | – | – |
| C[C@](O)(CO)[C@@H]1CC[C@@]2(C)OC3=C(C[C@@H]12)C(=O)[C@]1(O)CO[C@H]3C1 | Non-toxic | Non-toxic | > 200 µg/mL | Non-toxic | <0.38 | <0.25 | – | > 100 µg/mL | <0.46 | <0.4 | 80 µg/mL | – | – | – | – | – | 25 µg/mL | – |
| C[C@@]12CC[C@@H]([C@](C)(O)CO)[C@@H]1CC1=C(O2)[C@@H]2C[C@@](O)(CO2)C1=O | Non-toxic | Non-toxic | > 200 µg/mL | Non-toxic | 0.23 | 0.11 | >16 | 57.3 µg/mL (≈ 177 µM) | <0.31 | <0.25 | 40 µg/mL | – | 79.2 µg/mL (≈ 244 µM) | > 100 µg/mL | > 100 µg/mL | 78 µg/mL (≈ 240 µM) | 6.3 µg/mL | Active |
| C=C(C)[C@@H]1C[C@H](O)[C@@]2(C)OC3=C(C[C@@H]12)C(=O)[C@](O)(CO)C[C@@H]3O | Non-toxic | Non-toxic | > 200 µg/mL | Non-toxic | – | – | – | – | <0.46 | <0.4 | 80 µg/mL | – | – | – | – | – | – | – |
| C=C(C)[C@@H]1CC[C@@]2(C)OC3=C(C[C@@H]12)C(=O)[C@](O)(CO)C[C@@H]3O | Non-toxic | Non-toxic | > 200 µg/mL | Non-toxic | – | – | – | – | – | – | – | – | > 100 µg/mL | > 100 µg/mL | 89.3 µg/mL (≈ 290 µM) | > 100 µg/mL | – | – |
| Oc1cccc2c1[C@H](O)[C@@H]1O[C@@H]1C21Oc2cccc3cccc(c23)O1 | Non-toxic | Non-toxic | 145 µg/mL (≈ 434 µM) | Non-toxic | 0.38 | 0.26 | – | 24.3 µg/mL (≈ 72.7 µM) | <0.34 | 0.28 | 40 µg/mL | – | 37.7 µg/mL (≈ 113 µM) | 45.5 µg/mL (≈ 136 µM) | 59.5 µg/mL (≈ 178 µM) | > 100 µg/mL | 6.3 µg/mL | – |
| C=C(CO)[C@@H]1CC[C@@]2(C)OC3=C(C[C@@H]12)C(=O)[C@]1(O)CO[C@H]3C1 | Non-toxic | Non-toxic | > 200 µg/mL | Non-toxic | – | – | – | – | – | – | – | – | – | – | – | – | – | – |
| CN[C@@H]1[C@H](O[C@H]2[C@H](O[C@H]3[C@H](O)[C@@H](O)[C@H](N=C(N)N)[C@@H](O)[C@@H]3N=C(N)N)O[C@@H](C)[C@]2(O)C=O)O[C@@H](CO)[C@H](O)[C@H]1O [STREPTOMYCIN] | – | – | – | – | – | – | – | – | – | – | – | – | – | 1.7 µg/mL (≈ 2.92 µM) | – | 2.4 µg/mL (≈ 4.13 µM) | – | – |
| C=C(C)[C@@H]1CC[C@@]2(C)OC3=C(C[C@@H]12)C(=O)[C@@H]1C[C@@]3(O)CO1 | Non-toxic | Non-toxic | > 200 µg/mL | Non-toxic | – | – | – | – | – | – | – | – | – | – | – | – | – | – |
| C=C(COC(C)=O)[C@@H]1CC[C@@]2(C)OC3=C(C[C@@H]12)C(=O)[C@]1(O)CO[C@H]3C1 | Non-toxic | Non-toxic | > 200 µg/mL | Non-toxic | – | – | – | – | – | – | – | – | – | – | – | – | – | – |
